Data from ChEMBL document CHEMBL3046823, “Insect muscarinic acetylcholine receptor: pharmacological and toxicological profiles of antagonists and agonists” (J Agric Food Chem, 2007).

Tests used:
[1] = target: T1, Muscarinic acetylcholine receptor DM1 (Drosophila melanogaster, UniProt P16395); assay: Displacement of [3H]QNB from Drosophila melanogaster mAChR by scintillation counting
[2] = target: T1, Muscarinic acetylcholine receptor DM1; assay: Displacement of [3H]AF-DX 384 from Drosophila melanogaster mAChR by scintillation counting
Musca domestica [3] = assay: Toxicity to Musca domestica (house fly) assessed as mortality at 75 ug/fly measured after 24 hr; format: functional
In short: (§1)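 Insecticide-susceptible adult female Musca (~25 mg) received PPP (2.5 µg/fly in 0.5 µL acetone, abdominal ventrum), then 90 min at room temperature. The compound (active ingredient) was given by intrathoracic injection in 0.22 µL water or 25-50% Me2SO/water. Mortality was scored at 0.5, 1.0, 1.5, 2.5 and 24 h.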

Musca domestica [4] = assay: Toxicity to Musca domestica (house fly) assessed as mortality at 75 ug/fly measured after 2.5 hr; format: functional; in short: as §1
Musca domestica [5] = assay: Toxicity to Musca domestica (house fly) assessed as mortality at 75 ug/fly measured after 1.5 hr; format: functional; in short: as §1
Musca domestica [6] = assay: Toxicity to Musca domestica (house fly) assessed as mortality at 75 ug/fly measured after 1 hr; format: functional; in short: as §1
Musca domestica [7] = assay: Toxicity to Musca domestica (house fly) assessed as mortality at 75 ug/fly measured after 0.5 hr; format: functional; in short: as §1
Musca domestica [8] = assay: Toxicity to Musca domestica (house fly) assessed as mortality at 25 ug/fly measured after 24 hr; format: functional; in short: as §1
Musca domestica [9] = assay: Toxicity to Musca domestica (house fly) assessed as mortality at 25 ug/fly measured after 2.5 hr; format: functional; in short: as §1
Musca domestica [10] = assay: Toxicity to Musca domestica (house fly) assessed as mortality at 25 ug/fly measured after 1.5 hr; format: functional; in short: as §1
Musca domestica [11] = assay: Toxicity to Musca domestica (house fly) assessed as mortality at 25 ug/fly measured after 1 hr; format: functional; in short: as §1
Musca domestica [12] = assay: Toxicity to Musca domestica (house fly) assessed as mortality at 25 ug/fly measured after 0.5 hr; format: functional; in short: as §1
Musca domestica [13] = assay: Ex vivo inhibition of [3H]QNB binding in brain of Musca domestica (house fly) at 75 ug/fly measured after 24 hr; format: functional
In short: (§2)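 Adult female houseflies pretreated with PPP (2.5 µg/fly, topical in acetone, 90 min), then dosed by intrathoracic injection in 0.22 µL water or 25-50% Me2SO/water. Heads were taken 0.5 or 24 h later and homogenized (50 per batch) in 50 mM sodium phosphate pH 7.4. Filtrate (~800 µg protein) was bound with 0.5 nM [3H]QNB, 60 min, 25 °C. Values are relative to vehicle-treated flies; 6−8 measurements over two experiments.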

Musca domestica [14] = assay: Ex vivo inhibition of [3H]QNB binding in brain of Musca domestica (house fly) at 75 ug/fly measured after 0.5 hr; format: functional; in short: as §2
Musca domestica [15] = assay: Ex vivo inhibition of [3H]QNB binding in brain of Musca domestica (house fly) at 25 ug/fly measured after 24 hr; format: functional; in short: as §2
Musca domestica [16] = assay: Ex vivo inhibition of [3H]QNB binding in brain of Musca domestica (house fly) at 25 ug/fly measured after 0.5 hr; format: functional; in short: as §2
Musca domestica [17] = assay: Toxicity to Musca domestica (house fly) assessed as mortality at 6.25 ug/fly measured after 24 hr; format: functional; in short: as §1
Musca domestica [18] = assay: Toxicity to Musca domestica (house fly) assessed as mortality at 6.25 ug/fly measured after 2.5 hr; format: functional; in short: as §1
Musca domestica [19] = assay: Toxicity to Musca domestica (house fly) assessed as mortality at 6.25 ug/fly measured after 1.5 hr; format: functional; in short: as §1
Musca domestica [20] = assay: Toxicity to Musca domestica (house fly) assessed as mortality at 6.25 ug/fly measured after 1 hr; format: functional; in short: as §1
Musca domestica [21] = assay: Toxicity to Musca domestica (house fly) assessed as mortality at 6.25 ug/fly measured after 0.5 hr; format: functional; in short: as §1
Musca domestica [22] = assay: Toxicity to Musca domestica (house fly) assessed as mortality at 7.5 ug/fly measured after 24 hr; format: functional; in short: as §1
Musca domestica [23] = assay: Toxicity to Musca domestica (house fly) assessed as mortality at 7.5 ug/fly measured after 2.5 hr; format: functional; in short: as §1
Musca domestica [24] = assay: Toxicity to Musca domestica (house fly) assessed as mortality at 7.5 ug/fly measured after 1.5 hr; format: functional; in short: as §1
Musca domestica [25] = assay: Toxicity to Musca domestica (house fly) assessed as mortality at 7.5 ug/fly measured after 1 hr; format: functional; in short: as §1
Musca domestica [26] = assay: Toxicity to Musca domestica (house fly) assessed as mortality at 7.5 ug/fly measured after 0.5 hr; format: functional; in short: as §1
[27] = target: Muscarinic acetylcholine receptor DM1 (Drosophila melanogaster) (UniProt P16395); assay: Displacement of [3H]QNB from Drosophila melanogaster mAChR at 100000 nM by scintillation counting
[28] = target: Muscarinic acetylcholine receptor DM1 (Drosophila melanogaster) (UniProt P16395); assay: Displacement of [3H]AF-DX 384 from Drosophila melanogaster mAChR at 100000 nM by scintillation counting
Musca domestica [29] = assay: Ex vivo inhibition of [3H]QNB binding in brain of Musca domestica (house fly) at 7.5 ug/fly measured after 24 hr; format: functional; in short: as §2
Musca domestica [30] = assay: Ex vivo inhibition of [3H]QNB binding in brain of Musca domestica (house fly) at 7.5 ug/fly measured after 0.5 hr; format: functional; in short: as §2

T1 sequence (P16395 whole entry): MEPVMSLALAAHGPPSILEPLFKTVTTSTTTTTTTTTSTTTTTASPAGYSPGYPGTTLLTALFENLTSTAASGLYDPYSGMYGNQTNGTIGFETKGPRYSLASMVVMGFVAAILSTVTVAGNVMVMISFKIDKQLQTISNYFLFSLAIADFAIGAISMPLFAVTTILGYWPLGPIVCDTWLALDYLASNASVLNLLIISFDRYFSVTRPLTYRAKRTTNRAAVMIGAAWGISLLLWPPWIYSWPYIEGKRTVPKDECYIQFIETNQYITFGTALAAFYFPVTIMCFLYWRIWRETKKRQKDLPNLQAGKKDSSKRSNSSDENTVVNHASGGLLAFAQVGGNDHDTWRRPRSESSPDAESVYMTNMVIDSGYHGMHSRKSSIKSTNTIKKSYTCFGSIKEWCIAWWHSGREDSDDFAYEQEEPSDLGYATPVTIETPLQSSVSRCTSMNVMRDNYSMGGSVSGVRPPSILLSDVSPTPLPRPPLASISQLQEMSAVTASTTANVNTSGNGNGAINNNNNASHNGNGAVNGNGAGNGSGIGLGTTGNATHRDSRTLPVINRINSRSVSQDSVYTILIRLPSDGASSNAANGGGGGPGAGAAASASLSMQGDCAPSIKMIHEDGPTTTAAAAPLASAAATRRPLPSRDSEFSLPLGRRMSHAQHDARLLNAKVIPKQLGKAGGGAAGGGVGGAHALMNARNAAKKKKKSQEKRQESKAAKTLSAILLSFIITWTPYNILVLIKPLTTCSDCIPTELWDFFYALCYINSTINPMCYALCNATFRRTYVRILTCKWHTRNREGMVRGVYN
Muscarinic acetylcholine receptor DM1 (Drosophila melanogaster), sequence (P16395 whole entry): as above

| Structure (SMILES) | Ki [1] | Ki [2] | Activity (Musca domestica [3]) | Activity (Musca domestica [4]) | Activity (Musca domestica [5]) | Activity (Musca domestica [6]) | Activity (Musca domestica [7]) | Activity (Musca domestica [8]) | Activity (Musca domestica [9]) | Activity (Musca domestica [10]) | Activity (Musca domestica [11]) | Activity (Musca domestica [12]) | inhibition (INH) (Musca domestica [15]) | inhibition (INH) (Musca domestica [16]) | also measured |
| --- | --- | --- | --- | --- | --- | --- | --- | --- | --- | --- | --- | --- | --- | --- | --- |
| CN1[C@@H]2CC[C@H]1C[C@@H](OC(=O)N1Cc3ccccc3NC1=O)C2 | 0.64 µM | 0.57 µM | 7% | 17% | 23% | 43% | 70% | 0% | 0% | 10% | 17% | 23% | – | – | – |
| Cc1noc(C2CN3CCC2CC3)n1 (configuration not stated) | 1.32 µM | 1.33 µM | 13% | 33% | 60% | 83% | 100% | 3% | 3% | 13% | 20% | 47% | 9% | 49% | inhibition (INH) (Musca domestica [13]): 16%; inhibition (INH) (Musca domestica [14]): 80% |
| CCCN(CCC)CC1CCCCN1CCNC(=O)N1c2ccccc2C(=O)Nc2cccnc21 (configuration not stated) | 0.0048 µM | 0.0061 µM | – | – | – | – | – | – | – | – | – | – | – | – | Activity (Musca domestica [17]): 3%; Activity (Musca domestica [18]): 3%; Activity (Musca domestica [19]): 3%; Activity (Musca domestica [20]): 3%; Activity (Musca domestica [21]): 30% |
| C[C@H](C1=C(CCN(C)C)Cc2ccccc21)c1ccccn1 | 0.51 µM | 0.66 µM | 23% | 97% | 100% | 100% | 100% | 3% | 17% | 40% | 70% | 100% | 0% | 41% | inhibition (INH) (Musca domestica [13]): 28%; inhibition (INH) (Musca domestica [14]): 81%; Activity (Musca domestica [22]): 0%; Activity (Musca domestica [23]): 0%; Activity (Musca domestica [24]): 0%; Activity (Musca domestica [25]): 0%; Activity (Musca domestica [26]): 10% |
| CCOC(=O)c1c(C)[nH]c2ccc3c(c12)CN1CCc2cc(OC)ccc2C1O3 (configuration not stated) | 1.03 µM | 1.43 µM | – | – | – | – | – | 13% | 13% | 13% | 13% | 20% | – | – | – |
| O=[N+]([O-])/N=C1\NCCN1Cc1ccc(Cl)nc1 | – | – | – | – | – | – | – | – | – | – | – | – | – | – | inhibition [27]: 1%; inhibition [28]: 3% |
| C[N+]1(C)CCC(OC(=O)C(c2ccccc2)c2ccccc2)CC1.[I-] [4-DAMP] | 0.015 µM | 0.018 µM | 33% | 60% | 57% | 67% | 100% | 10% | 20% | 40% | 47% | 60% | 59% | 92% | inhibition (INH) (Musca domestica [29]): 49%; inhibition (INH) (Musca domestica [30]): 79%; Activity (Musca domestica [22]): 7%; Activity (Musca domestica [23]): 3%; Activity (Musca domestica [24]): 7%; Activity (Musca domestica [25]): 10%; Activity (Musca domestica [26]): 10% |
| Cc1ccc(C[N+](C)(C)C)o1 [5-METHYLFURMETHIODIDE] | 14.9 µM | 12.3 µM | – | – | – | – | – | – | – | – | – | – | – | – | – |
| CC(=O)OC1CN2CCC1CC2 (configuration not stated) [ACECLIDINE] | 130 µM | 114 µM | 3% | 10% | 27% | 30% | 100% | 0% | 3% | 3% | 3% | 33% | – | – | – |
| CC#CCOC(=O)C1=CCCN(C)C1 [ARECAIDINE BUT-2-YNYL ESTER] | 1.5 µM | 1.56 µM | 4% | 8% | 9% | 9% | 10% | 3% | 3% | 3% | 3% | 3% | – | – | – |
